Compound activity deposited in PubChem by several laboratories.
An excerpt weighted towards active compounds, which were near 2% of everything screened.
SR-BI HDL uptake = mouse SR-BI HDL lipid transfer inhibition | Q61009 | ldlA[mSR-BI] CHO cells, DiI-HDL uptake fluorescence, 3 h | inhibition, % at 12.5 µM | 320,000 tested, 0.96% active | AID 488896;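 active means mean replicate inhibition of at least 70% and a set share of replicates each scoring 70 or more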
SR-BI DiI-HDL act = activators of SR-BI mediated HDL lipid uptake | activation, % at 12.5 µM | 320,000 tested, 0.096% active | CHO ldlA[mSR-BI] cells, DiI-HDL uptake fluorescence, 3 h; 100 = double the neutral-control signal;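 active means mean replicate activation of at least 60% and every replicate at or above 60%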
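Material – SR-BI-overexpressing, LDLR-lacking CHO cells · Medium – BSA-supplemented, HEPES-buffered Ham's F12, pH 7.4 · Doses – single concentration · Times – compound with DiI-HDL co-incubation, 3 h at 37 °C · Measured by – bottom-read fluorescence, 550/595 nm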
Xi reactivation = X-chromosome reactivation activator; XiGFP mouse fibroblasts, % GFP-positive cells imaging, 3 d; cells co-treated with 5-aza-dC sensitizer; scaled so ellipticine positive control = 100%; activation, % at 7.58 µM; 360,000 tested, 0.055% active; AID 743238;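 active means mean normalized replicate activation at least 10% and every replicate at or above 10%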
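Assay system: SV40-immortalized XiGFP fibroblast cells, line 68-5-11; buffer or medium: DMEM plus 5-aza-dC sensitizer; compound: one concentration, pinned; timing: compounds 3 days, fix/stain 15 min at room temperature; benchmarks: positive control ellipticine, 6 µM final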
NSD2 HMT inh = blocks human histone methyltransferase NSD2. NSD2 peptide methylation, AlphaScreen, 120 min. inhibition, % at 12.5 µM. 310,000 tested, 0.54% active. AID 743445; in the data active means inhibition above about 50%
ARNT-TACC3 inh = disrupts binding between human ARNT and TACC3; Q9Y6A5; AlphaScreen His-ARNT PAS-B/GST-TACC3 binding, luminescence; TACC3 fragment carries E629A point mutation; inhibition, % at 9.99 µM; 390,000 tested, 0.66% active; AID 623870;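 active means mean inhibition of replicates at least 50% and at least half of replicates each reaching 50%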
HGIII-sPLA2 inh = Blocks human group III sPLA2 activity; Q9NZ20; QFRET BODIPY PC-A2 liposome hydrolysis, fluorescence; inhibition, % at 12.2 µM; 370,000 tested, 0.56% active;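 active means inhibition above mean plus 3 SD of compounds lying within the high and low control bounds, cut at about 19% in these data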
Target sequence (Q9NZ20 whole entry, looked up): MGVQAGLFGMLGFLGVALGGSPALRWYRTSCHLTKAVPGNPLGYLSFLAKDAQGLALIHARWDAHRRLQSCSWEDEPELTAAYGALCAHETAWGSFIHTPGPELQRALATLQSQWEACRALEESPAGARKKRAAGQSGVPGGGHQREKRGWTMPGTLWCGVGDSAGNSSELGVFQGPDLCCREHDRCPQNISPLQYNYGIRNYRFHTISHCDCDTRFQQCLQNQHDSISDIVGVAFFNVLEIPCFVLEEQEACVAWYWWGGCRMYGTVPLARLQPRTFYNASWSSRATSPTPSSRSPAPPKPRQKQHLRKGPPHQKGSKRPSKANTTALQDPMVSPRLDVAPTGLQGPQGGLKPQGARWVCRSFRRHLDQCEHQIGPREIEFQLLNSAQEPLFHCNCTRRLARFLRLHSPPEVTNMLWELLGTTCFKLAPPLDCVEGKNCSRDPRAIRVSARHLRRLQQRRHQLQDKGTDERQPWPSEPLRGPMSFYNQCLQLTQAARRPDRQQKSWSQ
DiI quench = counter-screen for SR-BI lipid transfer inhibitors: DiI fluorescence quenchers; cell-free DiI-HDL fluorescence quenching, 30 min; 470 tested, 20% active; AC50, µM (series often up to 35 µM); shares compounds with SR-BI HDL uptake;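 active means quenching, a falling signal, with AC50 below a set limit tied to the top valid dose, actives reach about 32 µM in these data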
A number is an active result.

What do the screens show for `COc1ccc(-c2nc(CN3CCN(c4ncnc5ccccc45)CC3)c(C)o2)c(OC)c1`?
SR-BI HDL uptake: 72; SR-BI DiI-HDL act: inactive; Xi reactivation: inactive; ARNT-TACC3 inh: inactive; HGIII-sPLA2 inh: inactive; DiI quench: inactive

What do the screens show for `Cc1nn2c(NCC(C)C)c3c(nc2c1-c1ccccc1)CCC3`?
SR-BI HDL uptake: inactive; SR-BI DiI-HDL act: inactive; NSD2 HMT inh: inactive; ARNT-TACC3 inh: inactive

How did COc1ccc(CN2C(=O)C(C)Nc3ncnc(N4CCOCC4)c32)cc1 (configuration not stated) do in these assays?
SR-BI HDL uptake: inactive; SR-BI DiI-HDL act: inactive; Xi reactivation: inactive; ARNT-TACC3 inh: inactive; HGIII-sPLA2 inh: inactive

What do the screens show for `O=S(=O)(Nc1cc(Sc2cccc3cccnc23)c(O)c2ccccc12)c1ccc(F)cc1`?
Xi reactivation: inactive; NSD2 HMT inh: inactive; HGIII-sPLA2 inh: inactive

Results for Cc1ccc(-c2nnc(N3CCC(C)CC3)c3ccccc23)cc1 ?
SR-BI HDL uptake: inactive; SR-BI DiI-HDL act: inactive; Xi reactivation: inactive; NSD2 HMT inh: inactive; ARNT-TACC3 inh: inactive; HGIII-sPLA2 inh: inactive

What do the screens show for `CC(C)(C)NC(=O)N1CCN(c2ncccc2C(F)(F)F)CC1`?
SR-BI HDL uptake: 88; SR-BI DiI-HDL act: inactive; Xi reactivation: inactive; NSD2 HMT inh: inactive; ARNT-TACC3 inh: inactive; HGIII-sPLA2 inh: inactive; DiI quench: inactive

Results for CN(Cc1ccc(OC(F)F)cc1)C(=O)c1ccccc1Sc1ccccc1C#N ?
SR-BI HDL uptake: 85.2; SR-BI DiI-HDL act: inactive; Xi reactivation: inactive; NSD2 HMT inh: inactive; ARNT-TACC3 inh: inactive; HGIII-sPLA2 inh: inactive; DiI quench: inactive

Results for COc1ccc2nc(SCC(=O)NCC(F)(F)F)[nH]c2c1 ?
SR-BI HDL uptake: inactive; SR-BI DiI-HDL act: inactive; Xi reactivation: inactive; NSD2 HMT inh: inactive; ARNT-TACC3 inh: inactive; HGIII-sPLA2 inh: inactive

What do the screens show for `COc1ccc(OCC(O)Cn2c(Nc3cccc(C)c3)nc3c2c(=O)n(C)c(=O)n3C)cc1` (configuration not stated)?
SR-BI HDL uptake: 77; SR-BI DiI-HDL act: inactive; Xi reactivation: inactive; NSD2 HMT inh: inactive; ARNT-TACC3 inh: inactive; HGIII-sPLA2 inh: inactive; DiI quench: inactive

How did CCOc1cc(N2CCOCC2)c(OCC)cc1NC(=O)c1cc(-c2ccco2)nc2ccccc12 do in these assays?
SR-BI HDL uptake: 78.7; SR-BI DiI-HDL act: inactive; NSD2 HMT inh: inactive; ARNT-TACC3 inh: inactive; HGIII-sPLA2 inh: inactive; DiI quench: 23.6µM

What do the screens show for `Cc1ccnc(SC2CC(=O)N(c3ccc(F)cc3)C2=O)n1` (configuration not stated)?
SR-BI HDL uptake: inactive; SR-BI DiI-HDL act: 344; Xi reactivation: inactive; NSD2 HMT inh: inactive; ARNT-TACC3 inh: inactive; HGIII-sPLA2 inh: inactive

How did Cc1ccccc1N1CCN(S(=O)(=O)C[C@]23CCC(CC2NC(=O)[C@@H](N)CCS(C)(=O)=O)C3(C)C)CC1 (some centres not stated) do in these assays?
SR-BI HDL uptake: inactive; SR-BI DiI-HDL act: inactive; Xi reactivation: inactive; ARNT-TACC3 inh: inactive; HGIII-sPLA2 inh: inactive

What do the screens show for `CCCC(C)C(=O)Nc1nc(C)c(-c2csc(Nc3cc(Cl)ccc3C)n2)s1` (configuration not stated)?
SR-BI HDL uptake: 82; SR-BI DiI-HDL act: inactive; Xi reactivation: inactive; ARNT-TACC3 inh: inactive; HGIII-sPLA2 inh: inactive

What do the screens show for `Cc1ccc(-c2nnc(N3CCC(C)CC3)c3ccccc23)cc1C`?
SR-BI HDL uptake: 91.8; SR-BI DiI-HDL act: inactive; Xi reactivation: inactive; NSD2 HMT inh: inactive; ARNT-TACC3 inh: inactive; HGIII-sPLA2 inh: inactive; DiI quench: inactive

Results for COc1cc2c(cc1OC)-c1cc(OCc3ccccc3Cl)nc(=O)n1CC2 ?
SR-BI HDL uptake: 78; SR-BI DiI-HDL act: inactive; NSD2 HMT inh: inactive; ARNT-TACC3 inh: inactive; HGIII-sPLA2 inh: inactive; DiI quench: inactive

Results for C[C@@H]1CN([C@H](C)CO)C(=O)c2cccc(NC(=O)C3CCCCC3)c2O[C@H]1CN(C)C(=O)Nc1ccc(F)cc1 ?
Xi reactivation: inactive; ARNT-TACC3 inh: inactive

Results for COc1ccccc1NC(=O)c1sc2ncn(CC(=O)N3CCC(C)CC3)c(=O)c2c1C ?
SR-BI HDL uptake: inactive; SR-BI DiI-HDL act: inactive; Xi reactivation: inactive; NSD2 HMT inh: inactive; ARNT-TACC3 inh: inactive; HGIII-sPLA2 inh: inactive
